The record followed here is ChEMBL document CHEMBL3877301 (J Med Chem, 2016).

Usually inhibition stands for the drop in the measured response relative to a control, in per cent. By ED50 is commonly meant the midpoint of the dose-response relation. As usually defined, the Ki is a dissociation constant, usually derived from enzyme kinetics or from competition with a known ligand. Higher therefore signals lower affinity. For orientation: IC50 means the midpoint of a concentration-inhibition curve.

The species named for assay [1] is Mus musculus. As to the kind of experiment: Analgesic activity in CD-1 mouse assessed as reduction in acetic acid-induced abdominal constrictions preincubated for 15 mins followed by acetic acid challenge measured for 30 mins by writhing test. Format: functional. The settings on record: for inhibition: Abdomen. In short, it runs like this:
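Mice received acetic acid ip to induce abdominal constrictions; vehicle-treated mice served as controls. Test agents were given over a dose range. ED50 (mg/kg) was derived from the dose–response curve, and dose dependence was analysed by one-way ANOVA.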
For orientation: Writhing tests count abdominal constrictions after an irritant is injected.

For assay [2], the species on record is Mus musculus. The experiment in a line: Antinociceptive activity in CD-1 mouse assessed as increase in latency in response to heat stimulus measured for 15 mins by hot water tail immersion test. Format: functional. The settings on record: CD-1, 0.25 h. The essentials:
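Test agents were given to mice over a dose range before hot water tail immersion. ED50 (mg/kg) was derived from the dose–response curve, and the minimum effective dose was also noted.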

Assay [3] has as its target T1, Adenosine receptor A1 (Homo sapiens) (UniProt P30542).
T1 sequence (whole entry): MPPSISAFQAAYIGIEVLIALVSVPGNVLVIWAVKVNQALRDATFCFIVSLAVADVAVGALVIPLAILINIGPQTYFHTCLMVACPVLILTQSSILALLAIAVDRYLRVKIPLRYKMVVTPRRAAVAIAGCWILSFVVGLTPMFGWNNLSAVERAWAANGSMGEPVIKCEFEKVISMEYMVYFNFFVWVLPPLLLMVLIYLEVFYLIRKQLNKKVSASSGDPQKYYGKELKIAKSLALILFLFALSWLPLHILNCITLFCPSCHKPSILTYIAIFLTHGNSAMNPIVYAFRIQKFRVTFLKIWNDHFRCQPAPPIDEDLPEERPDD
The experiment in a line: Inverse agonist activity at human adenosine A1 receptor expressed in CHO cells assessed as inhibition of cAMP accumulation at 10 uM measured after 150 mins in presence of [3H]cAMP by scintillation counting method relative to control. Format: functional, cell-based. In short, it runs like this: (§1)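 Transfected CHO cells (hA1, hA2B or hA3) were grown adherently in DMEM/F12 with 10% fetal calf serum, penicillin, streptomycin, 2 mM L-glutamine and 0.2 mg/mL G418 at 37 °C in 5% CO2. Test compounds were applied at 10 μM. cAMP is reported as percent of basal level (100%), given as mean ± SEM.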
Background: cAMP levels reflect the balance of adenylyl cyclase and phosphodiesterase activity.

The target of assay [4] is T2, Adenosine receptor A3 (Homo sapiens) (UniProt P0DMS8).
T2 sequence (whole entry): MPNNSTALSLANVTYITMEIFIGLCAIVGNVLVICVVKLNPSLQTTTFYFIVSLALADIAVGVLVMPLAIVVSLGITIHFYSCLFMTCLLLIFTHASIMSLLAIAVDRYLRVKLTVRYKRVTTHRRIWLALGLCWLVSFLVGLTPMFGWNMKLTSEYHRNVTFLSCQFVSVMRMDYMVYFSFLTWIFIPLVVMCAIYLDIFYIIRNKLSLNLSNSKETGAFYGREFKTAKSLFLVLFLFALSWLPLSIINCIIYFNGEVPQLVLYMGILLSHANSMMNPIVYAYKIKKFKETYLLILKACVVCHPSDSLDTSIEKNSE
The experiment in a line: Inverse agonist activity at human adenosine A3 receptor expressed in CHO cells assessed as inhibition of cAMP accumulation at 10 uM measured after 150 mins in presence of [3H]cAMP by scintillation counting method relative to control. The class given is functional, cell-based. The essentials: as §1

Assay [5] concerns the target T3, Adenosine receptor A2b (Homo sapiens) (UniProt P29275).
T3 sequence (whole entry): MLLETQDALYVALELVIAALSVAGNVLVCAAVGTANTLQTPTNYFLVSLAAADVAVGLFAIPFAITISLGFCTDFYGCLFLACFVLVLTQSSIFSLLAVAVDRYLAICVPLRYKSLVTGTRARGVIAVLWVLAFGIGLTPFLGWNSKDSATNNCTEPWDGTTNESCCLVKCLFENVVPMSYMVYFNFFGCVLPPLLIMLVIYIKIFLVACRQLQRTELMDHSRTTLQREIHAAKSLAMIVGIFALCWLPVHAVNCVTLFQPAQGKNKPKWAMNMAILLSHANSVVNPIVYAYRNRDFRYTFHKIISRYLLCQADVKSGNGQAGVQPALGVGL
The experiment in a line: Inverse agonist activity at human adenosine A2B receptor expressed in CHO cells assessed as inhibition of cAMP accumulation at 10 uM measured after 150 mins in presence of [3H]cAMP by scintillation counting method relative to control. The class given is functional, cell-based. The essentials:
as §1

Assay [6] has as its target T4, Adenosine receptor A2a (Homo sapiens, UniProt P29274). The settings on record: CHO.
For another assay, the target named is T5, Adenosine receptor A1 (Homo sapiens, UniProt P30542).
T5 sequence (P30542 whole entry): T1 sequence (whole entry)
As to the kind of experiment: Displacement of [3H]DPCPX from human adenosine A1 receptor expressed in CHO cell membranes measured after 90 mins by scintillation counting method. The essentials: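 Membranes came from CHO cells stably transfected with hA1 AR. Cells were scraped into ice-cold hypotonic buffer (5 mM Tris HCl, 1 mM EDTA, pH 7.4), homogenized, and spun at 40000g for 30 min at 4 °C. Membranes (50 μg protein/100 μL) were incubated with 1 nM [3H]-DPCPX and varied test concentrations at 25 °C for 90 min in 50 mM Tris HCl, pH 7.4.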
Background: Loss of bound radioactivity is the signal in a displacement assay; it reports binding, not function.

The target of a further assay is T6, Adenosine receptor A3 (Homo sapiens, UniProt P0DMS8).
T6 sequence (P0DMS8 whole entry): T2 sequence (whole entry)
The experiment in a line: Displacement of [125I]AB-MECA from human adenosine A3 receptor expressed in CHO cell membranes measured after 120 mins by scintillation counting method.

The next assay deals with T7, Adenosine receptor A2b (Homo sapiens, UniProt P29275).
T7 sequence (P29275 whole entry): T3 sequence (whole entry)
As to the kind of experiment: Inverse agonist activity at human adenosine A2B receptor expressed in CHO cells assessed as inhibition of cAMP accumulation measured after 150 mins in presence of [3H]cAMP by scintillation counting method. Format: functional, cell-based.

For assay [7], the target named is T4, Adenosine receptor A2a. As to the kind of experiment: Inverse agonist activity at human adenosine A2A receptor expressed in CHO cells assessed as inhibition of cAMP accumulation measured after 150 mins in presence of [3H]cAMP by scintillation counting method. The class given is functional, cell-based.
Assay [8] deals with T4, Adenosine receptor A2a. As to the kind of experiment: Antagonist activity against human adenosine A2A receptor expressed in CHO cells assessed as inhibition of CGS21680-stimulated cAMP accumulation measured after 150 mins in presence of [3H]cAMP by scintillation counting method. Format: functional, cell-based.
The target of assay [9] is T4, Adenosine receptor A2a. As to the kind of experiment: biochemical.

Structures are written as SMILES. Bounds are passed on as bounds.

T4 sequence (P29274 whole entry): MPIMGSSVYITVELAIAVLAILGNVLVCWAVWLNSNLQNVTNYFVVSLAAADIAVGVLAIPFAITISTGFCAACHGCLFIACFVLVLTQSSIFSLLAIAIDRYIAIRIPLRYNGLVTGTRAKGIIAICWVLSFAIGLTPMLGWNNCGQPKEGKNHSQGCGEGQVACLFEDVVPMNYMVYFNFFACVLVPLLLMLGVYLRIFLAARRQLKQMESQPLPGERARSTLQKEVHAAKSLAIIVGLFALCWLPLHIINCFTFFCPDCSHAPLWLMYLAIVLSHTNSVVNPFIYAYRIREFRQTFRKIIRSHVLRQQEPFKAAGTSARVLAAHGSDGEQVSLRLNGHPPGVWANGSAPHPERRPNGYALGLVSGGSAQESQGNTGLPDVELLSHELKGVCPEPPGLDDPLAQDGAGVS

On to `CN1CC[C@]23c4c5ccc(O)c4O[C@H]2[C@@H](O)C=C[C@H]3[C@H]1C5` [MORPHINE], for which, in the assay filed under Mus musculus [1], the inhibition entry was “Dose-dependent effect”. Moreover, the ED50 in the assay filed under Mus musculus [2] was determined as 1.14 mg/kg.
As to `COc1ccccc1CNc1nc(N)c2nc(-c3ccco3)sc2n1`, the inhibition in assay [3] is 106%; in [4], 91%; in assay [5], 94%; in the assay listed under Mus musculus [1], “Dose-dependent effect”. Besides, in the assay filed under Mus musculus [2] (read-out: MED), the minimal effective dose came out at 0.01 mg/kg. In addition, the KiH at Adenosine receptor A2a [6] was 5.23 nM.
With `Nc1nc(NCc2ccccc2)nc2sc(-c3ccco3)nc12`, the Ki was 0.045 µM on Adenosine receptor A1, 0.037 µM at Adenosine receptor A3 and 0.022 µM on Adenosine receptor A2a [9]. Also, the IC50 was 0.032 µM on Adenosine receptor A2b, 0.029 µM at Adenosine receptor A2a [7] and 0.018 µM on Adenosine receptor A2a [8]. The inhibition in assay [3] stood at 101%; in [4], 102%; in assay [5], 95%.
Regarding `COc1cccc(CCNc2nc(N)c3nc(-c4ccco4)sc3n2)c1`, the Ki at Adenosine receptor A1 was 0.00092 µM; on Adenosine receptor A3, 0.287 µM; at Adenosine receptor A2a [9] it was 0.017 µM. In addition, on Adenosine receptor A2b, the IC50 was 0.047 µM.
Consider `Nc1nc(NCCc2ccccc2)nc2sc(-c3ccco3)nc12`, for which the values for the Ki at Adenosine receptor A1, on Adenosine receptor A3 and on Adenosine receptor A2a [9] were 0.024 µM, 0.217 µM and 0.03 µM, respectively. Moreover, the IC50 at Adenosine receptor A2b came to 0.389 µM; on Adenosine receptor A2a [7], 0.035 µM; on Adenosine receptor A2a [8], 0.016 µM. Moreover, the figures for the inhibition in [3], in [4] and in [5] were 105%, 94% and 102%, respectively.
Regarding `COc1cccc(CNc2nc(N)c3nc(-c4ccco4)sc3n2)c1`, the inhibition in assay [3] is 104%; in [4], 106%; in assay [5], 99%; in the assay filed under Mus musculus [1], “Dose-dependent effect”. The ED50 was determined as 0.158 mg/kg in the assay listed under Mus musculus [1] (CD-1, Abdomen) and 0.926 mg/kg in the assay listed under Mus musculus [2]. This molecule registered a KiH at Adenosine receptor A2a [6] of 6.71 nM.
Regarding `Nc1nc(Nc2ccccc2)nc2sc(-c3ccco3)nc12`, the results for the Ki at Adenosine receptor A1, at Adenosine receptor A3 and at Adenosine receptor A2a [9] were 0.645 µM, 0.321 µM and 0.782 µM, respectively. Further, the IC50 on Adenosine receptor A2b turned out to be 0.632 µM.
On the same counts, the results for `COc1ccc(CCNc2nc(N)c3nc(-c4ccco4)sc3n2)cc1OC` are 0.221 µM, 0.824 µM, 0.091 µM and 0.095 µM.
On the same counts, the results for `Nc1nc(NCCc2ccc(O)c(O)c2)nc2sc(-c3ccco3)nc12` are 0.039 µM, 0.546 µM, 0.04 µM and 0.018 µM.
Consider `COc1ccc(CCNc2nc(N)c3nc(-c4ccco4)sc3n2)cc1`, for which the values for the Ki at Adenosine receptor A1, at Adenosine receptor A3 and at Adenosine receptor A2a [9] were 0.061 µM, 2.65 µM and 0.032 µM, respectively. The half-maximal inhibitory concentration (IC50) at Adenosine receptor A2b turned out to be 0.553 µM; at Adenosine receptor A2a [7], 0.042 µM; on Adenosine receptor A2a [8], 0.031 µM. The inhibition came out at 93% in assay [3], 105% in [4] and 103% in assay [5].
As for `Nc1nc(NCc2cccc(O)c2)nc2sc(-c3ccco3)nc12`, the inhibition came to 96% in assay [3], 98% in assay [4] and 95% in assay [5].
As for `Nc1nc(NCCCc2ccccc2)nc2sc(-c3ccco3)nc12`, the Ki at Adenosine receptor A1 came to 0.049 µM; at Adenosine receptor A3, 1.14 µM; at Adenosine receptor A2a [9], 0.058 µM. In addition, at Adenosine receptor A2b, the IC50 came to 1.77 µM.
`Nc1nc(NCCc2ccc(O)cc2)nc2nc(-c3ccco3)nn12` [ZM-241385]: the inhibition in assay [3] was 103%; in [4], 101%; in [5] it was 109%; in the assay listed under Mus musculus [1], “Dose-dependent effect”. The ED50 in the assay filed under Mus musculus [2] was above 10 mg/kg.
As to `COc1ccc(CNc2nc(N)c3nc(-c4ccco4)sc3n2)cc1`, the inhibition in assay [3] worked out at 100%; in [4], 104%; in [5] it was 97%.
For the molecule `Nc1nc(NCCc2cccc(O)c2)nc2sc(-c3ccco3)nc12`, the Ki on Adenosine receptor A1 came out at 0.00023 µM; on Adenosine receptor A3, 0.076 µM; at Adenosine receptor A2a [9], 0.016 µM. At Adenosine receptor A2b, the 50% inhibitory concentration (IC50) came to 0.025 µM.
Take `Nc1nc(NCCc2ccc(O)cc2)nc2sc(-c3ccco3)nc12`: the figures for the Ki on Adenosine receptor A1, on Adenosine receptor A3 and at Adenosine receptor A2a [9] were 0.037 µM, 1.88 µM and 0.018 µM, respectively. For the same molecule, the concentration for half-maximal inhibition (IC50) on Adenosine receptor A2b was 0.482 µM; at Adenosine receptor A2a [7], 0.025 µM; on Adenosine receptor A2a [8] it was 0.021 µM. For the same molecule, the figures for the inhibition in [3], in assay [4] and in [5] were 102%, 101% and 92%, respectively.
